# Assays:
# [1] = Metabolic stability in mouse liver microsomes assessed as parent compound remaining at 1 uM measured upto 60 mins in presence of NADPH by LC-MS/MS analysis; type: ADME, Microsome; settings: read-out: Stabilty
# in vitro = settings: human, Caco-2
# [2] = Metabolic stability in rat liver microsomes assessed as parent compound remaining at 1 uM measured upto 60 mins in presence of NADPH by LC-MS/MS analysis; type: ADME, Microsome; settings: read-out: Stabilty
# [3] = Metabolic stability in human liver microsomes assessed as parent compound remaining at 1 uM measured upto 60 mins in presence of NADPH by LC-MS/MS analysis; type: ADME, Microsome; settings: read-out: Stabilty
# [4] = AUC (0 to t) in CD-1 mouse at 3 mg/kg, iv measured up to 24 hrs by LC-MS/MS analysis; type: ADME, organism-based; parameters: route intravenous, dose 3 mg/kg, time <=24; settings: in vivo
# [5] = Cmax in CD1 mouse at 10 mg/kg, po measured up to 24 hrs by LC-MS/MS analysis; type: ADME, organism-based; parameters: route oral, dose 10 mg/kg, time <=24; settings: in vivo
# [6] = AUC (0 to t) in Wistar rat at 10 mg/kg, po measured up to 24 hrs by LC-MS/MS analysis; type: ADME, organism-based; parameters: route oral, dose 10 mg/kg, time <=24; settings: in vivo
# [7] = Drug concentration in human OCI-LY3 cells xenografted SCID Beige mouse plasma at 200 mg/kg, po administered via gavage for 14 days and measured at 2 hrs post last dose by LC-MS/MS analysis; type: ADME, organism-based; settings: time 14 day
# Method in brief: (§1)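 Xenograft-bearing mice (OCI-Ly3) were given oral doses of 25, 50, 100 or 200 mg/kg once daily. Plasma and tumor were collected 2 h after the final dose on day 15. Results are reported as mean plasma concentration (ng/mL) and mean tumor concentration (ng/g) for each dose group.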
# [8] = Oral bioavailability in Wistar rat at 10 mg/kg measured up to 24 hrs by LC-MS/MS analysis; type: ADME, organism-based; settings: in vivo
# [9] = Cmax in dog at 10 mg/kg, po measured up to 24 hrs by LC-MS/MS analysis; type: ADME, organism-based, Canis lupus familiaris; parameters: route oral, dose 10 mg/kg, time <=24; settings: in vivo
# [10] = Clearance in dog at 1 mg/kg, iv measured up to 24 hrs by LC-MS/MS analysis; type: ADME, organism-based, Canis lupus familiaris; settings: in vivo
# [11] = Initial plasma concentration in dog at 1 mg/kg, iv by LC-MS/MS analysis; type: ADME, organism-based, Canis lupus familiaris
# [12] = Drug concentration in human OCI-LY3 cells xenografted SCID Beige mouse plasma at 100 mg/kg, po administered via gavage for 14 days and measured at 2 hrs post last dose by LC-MS/MS analysis; type: ADME, organism-based; settings: time 14 day; method in brief: as §1
# [13] = AUC (0 to t) in Wistar rat at 3 mg/kg, iv measured up to 24 hrs by LC-MS/MS analysis; type: ADME, organism-based; parameters: route intravenous, dose 3 mg/kg, time <=24; settings: in vivo
# [14] = Half life in Wistar rat at 3 mg/kg, iv measured up to 24 hrs by LC-MS/MS analysis; type: ADME, organism-based; settings: in vivo
# [15] = Drug concentration in human OCI-LY3 cells xenografted SCID Beige mouse tumor at 100 mg/kg, po administered via gavage for 14 days and measured at 2 hrs post last dose by LC-MS/MS analysis; type: ADME, organism-based, Neoplasm; settings: time 14 day, read-out: Ct; method in brief: as §1
# [16] = Volume of distribution in CD1 mouse at 3 mg/kg, iv measured up to 24 hrs by LC-MS/MS analysis; type: ADME, organism-based; settings: in vivo
# [17] = Clearance in CD1 mouse at 3 mg/kg, iv measured up to 24 hrs by LC-MS/MS analysis; type: ADME, organism-based; settings: in vivo
# [18] = Initial plasma concentration in CD1 mouse at 3 mg/kg, iv by LC-MS/MS analysis; type: ADME, organism-based
# [19] = Tmax in dog at 10 mg/kg, po measured up to 24 hrs by LC-MS/MS analysis; type: ADME, organism-based, Canis lupus familiaris; settings: in vivo
# [20] = Volume of distribution in Wistar rat at 3 mg/kg, iv measured up to 24 hrs by LC-MS/MS analysis; type: ADME, organism-based; settings: in vivo
# [21] = Oral bioavailability in dog at 10 mg/kg measured up to 24 hrs by LC-MS/MS analysis; type: ADME, organism-based, Canis lupus familiaris; settings: in vivo
# [22] = Half life in CD1 mouse at 3 mg/kg, iv measured up to 24 hrs by LC-MS/MS analysis; type: ADME, organism-based; settings: in vivo
# [23] = Volume of distribution in dog at 1 mg/kg, iv measured up to 24 hrs by LC-MS/MS analysis; type: ADME, organism-based, Canis lupus familiaris; settings: in vivo
# [24] = Tmax in CD1 mouse at 10 mg/kg, po measured up to 24 hrs by LC-MS/MS analysis; type: ADME, organism-based; settings: in vivo
# [25] = Drug concentration in human OCI-LY3 cells xenografted SCID Beige mouse tumor at 50 mg/kg, po administered via gavage for 14 days and measured at 2 hrs post last dose by LC-MS/MS analysis; type: ADME, organism-based, Neoplasm; settings: time 14 day, read-out: Ct; method in brief: as §1
# [26] = Clearance in Wistar rat at 3 mg/kg, iv measured up to 24 hrs by LC-MS/MS analysis; type: ADME, organism-based; settings: in vivo
# [27] = Drug concentration in human OCI-LY3 cells xenografted SCID Beige mouse tumor at 25 mg/kg, po administered via gavage for 14 days and measured at 2 hrs post last dose by LC-MS/MS analysis; type: ADME, organism-based, Neoplasm; settings: time 14 day, read-out: Ct; method in brief: as §1
# [28] = Half life in dog at 1 mg/kg, iv measured up to 24 hrs by LC-MS/MS analysis; type: ADME, organism-based, Canis lupus familiaris; settings: in vivo
# [29] = Drug concentration in human OCI-LY3 cells xenografted SCID Beige mouse plasma at 50 mg/kg, po administered via gavage for 14 days and measured at 2 hrs post last dose by LC-MS/MS analysis; type: ADME, organism-based; settings: time 14 day; method in brief: as §1
# [30] = Oral bioavailability in CD1 mouse at 10 mg/kg measured up to 24 hrs by LC-MS/MS analysis; type: ADME, organism-based; settings: in vivo
# [31] = AUC (0 to t) in dog at 1 mg/kg, iv measured up to 24 hrs by LC-MS/MS analysis; type: ADME, organism-based, Canis lupus familiaris; parameters: route intravenous, dose 1 mg/kg, time <=24; settings: in vivo
# [32] = Tmax in Wistar rat at 10 mg/kg, po measured up to 24 hrs by LC-MS/MS analysis; type: ADME, organism-based; settings: in vivo
# [33] = Initial plasma concentration in Wistar rat at 3 mg/kg, iv by LC-MS/MS analysis; type: ADME, organism-based
# [34] = Drug concentration in human OCI-LY3 cells xenografted SCID Beige mouse plasma at 25 mg/kg, po administered via gavage for 14 days and measured at 2 hrs post last dose by LC-MS/MS analysis; type: ADME, organism-based; settings: time 14 day; method in brief: as §1
# [35] = AUC (0 to t) in dog at 10 mg/kg, po measured up to 24 hrs by LC-MS/MS analysis; type: ADME, organism-based, Canis lupus familiaris; parameters: route oral, dose 10 mg/kg, time <=24; settings: in vivo
# [36] = Fraction unbound in human OCI-LY3 cells xenografted SCID Beige mouse plasma at 200 mg/kg, po after 24 hrs by equilibrium dialysis method; type: ADME, organism-based; settings: in vivo
# Method in brief: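 Mouse plasma protein binding is the mean of 2 determinations. It was applied to the plasma exposures at 12 and 24 h in the OCI-Ly3 PK/PD study to estimate unbound plasma levels.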
# [37] = Cmax in Wistar rat at 10 mg/kg, po measured up to 24 hrs by LC-MS/MS analysis; type: ADME, organism-based; parameters: route oral, dose 10 mg/kg, time <=24; settings: in vivo
# [38] = AUC (0 to t) in CD-1 mouse at 10 mg/kg, po measured up to 24 hrs by LC-MS/MS analysis; type: ADME, organism-based; parameters: route oral, dose 10 mg/kg, time <=24; settings: in vivo
# [39] = Drug concentration in human OCI-LY3 cells xenografted SCID Beige mouse tumor at 200 mg/kg, po administered via gavage for 14 days and measured at 2 hrs post last dose by LC-MS/MS analysis; type: ADME, organism-based, Neoplasm; settings: time 14 day, read-out: Ct; method in brief: as §1
smiles,measurement,setting,value
CCC1(O)CCCN(c2nc3nc(N4CCOCC4)oc3cc2NC(=O)c2coc(-c3ccnc(C)c3)n2)C1 (stereo unspecified),"remaining at 1 h, 1 µM",[1],91%
same,"Papp A→B at 2 h, 10 µM",in vitro,8.5 ×10⁻⁶ cm/s
same,"remaining at 1 h, 1 µM",[2],> 95%
same,"remaining at 1 h, 1 µM",[3],> 95%
Cc1cc(-c2nc(C(=O)Nc3cc4oc(N5CCOCC5)nc4nc3N3CCC(F)CC3)co2)ccn1,"remaining at 1 h, 1 µM",[1],50%
same,"remaining at 1 h, 1 µM",[2],68%
same,"remaining at 1 h, 1 µM",[3],69%
Cc1cc(-c2nc(C(=O)Nc3cc4oc(N5CCOCC5)nc4nc3N3CCCC(F)C3)co2)ccn1 (stereo unspecified),"remaining at 1 h, 1 µM",[1],89%
same,"Papp A→B at 2 h, 10 µM",in vitro,15.8 ×10⁻⁶ cm/s
same,"remaining at 1 h, 1 µM",[2],91%
same,"remaining at 1 h, 1 µM",[3],67%
Nc1ccc(-c2cccc(C(=O)Nc3ccc4nc(N5CCOCC5)oc4c3)n2)cn1,"Papp A→B at 2 h, 10 µM",in vitro,21.4 ×10⁻⁶ cm/s
O=C(Nc1cc2oc(N3CCOCC3)nc2nc1C1CC1)c1coc(N2CC[C@H](O)C2)n1,"remaining at 1 h, 1 µM",[1],> 95%
same,"Papp A→B at 2 h, 10 µM",in vitro,21 ×10⁻⁶ cm/s
same,"remaining at 1 h, 1 µM",[2],> 95%
same,"remaining at 1 h, 1 µM",[3],90%
Cc1cc(-c2nc(C(=O)Nc3cc4oc(N5CCOCC5)nc4nc3N3CC[C@@H](O)C3)co2)ccn1 [EMAVUSERTIB],AUC(0-t) at 24 h,[4],5270 ng·h/mL
same,Cmax,[5],6620 ng/mL
same,AUC(0-t) at 24 h,[6],171000 ng·h/mL
same,concentration at 336 h,[7],39100 ng/mL
same,bioavailability,[8],46%
same,Cmax,[9],12800 ng/mL
same,"remaining at 1 h, 1 µM",[1],> 95%
same,clearance,[10],3.1 mL/min/kg
same,C0,[11],1960 ng/mL
same,"Papp A→B at 2 h, 10 µM",in vitro,8.9 ×10⁻⁶ cm/s
same,concentration at 336 h,[12],23300 ng/mL
same,AUC(0-t) at 24 h,[13],112000 ng·h/mL
same,t1/2,[14],5.3 h
same,concentration at 336 h,[15],17900 ng/g
same,Vd,[16],0.661 L/kg
same,clearance,[17],9.27 mL/min/kg
same,C0,[18],7480 ng/mL
same,Tmax,[19],1.17 h
same,Vd,[20],2 L/kg
same,bioavailability,[21],100%
same,half-life,[22],2.6 h
same,"remaining at 1 h, 1 µM",[2],> 95%
same,Vd,[23],0.5 L/kg
same,Tmax,[24],0.5 h
same,concentration at 336 h,[25],8290 ng/g
same,CL,[26],0.4 mL/min/kg
same,concentration at 336 h,[27],2670 ng/g
same,half-life,[28],2.6 h
same,concentration at 336 h,[29],11600 ng/mL
same,bioavailability,[30],71%
same,AUC(0-t) at 24 h,[31],6060 ng·h/mL
same,Tmax,[32],1.2 h
same,C0,[33],27700 ng/mL
same,concentration at 336 h,[34],5080 ng/mL
same,AUC(0-t) at 24 h,[35],86500 ng·h/mL
same,Cp(f),[36],49.3 ng/mL
same,Cmax,[37],22100 ng/mL
same,"remaining at 1 h, 1 µM",[3],> 95%
same,AUC(0-t) at 24 h,[38],12500 ng·h/mL
same,concentration at 336 h,[39],37000 ng/g

# Reference: ChEMBL document CHEMBL4665913, “Discovery of CA-4948, an Orally Bioavailable IRAK4 Inhibitor for Treatment of Hematologic Malignancies” (ACS Med Chem Lett, 2020)
